Measured values of several laboratories.
Protocols differ between the studies behind these lines.
BTK: Tyrosine-protein kinase BTK (BTK, Homo sapiens, UniProt Q06187)
AKT2: RAC-beta serine/threonine-protein kinase (AKT2, Homo sapiens, UniProt P31751)

SMILES	target	assay	conditions	measurement	result
Cc1nc(Nc2ncc(C(=O)Nc3c(C)cccc3Cl)s2)cc(N2CC[C@H](O)C2)n1	BTK	enzyme activity, inhibitor, mobility shift	1 nM	inhibition	72%
Cc1cc(O)c(-c2ccc([C@@H](C)CN(C)C)cc2)c2c1[nH]c(=O)c1sccc12	Ribosomal protein S6 kinase alpha-5, N-terminal kinase domain (RPS6KA5, Homo sapiens, UniProt O75582)	enzyme activity, inhibitor	0.1 µM	inhibition	3.82%
[2H]c1cc(C)c(NC(=O)c2cnc(Nc3cc(N4CCCCC4)nc(C)n3)s2)c(Cl)c1	BTK	enzyme activity, inhibitor, mobility shift	100 pM	inhibition	> 50%
N#Cc1ccc(NC(=O)Nc2ccccc2)cc1	Mast/stem cell growth factor receptor Kit (KIT, Homo sapiens, UniProt P10721, D816V)	cell-free assay, competition with immobilised ligand	25 µM	remaining binding	89%
Cc1nc(Nc2ncc(C(=O)Nc3c(C)cccc3Cl)s2)cc(N2CCCCC2)n1	BTK	enzyme activity, inhibitor, mobility shift	1 nM	inhibition	56%
NC/C(=C\F)COc1cccc(Cn2c(=S)[nH]c(=O)c3[nH]cnc32)c1	D(4) dopamine receptor (DRD4, Homo sapiens, UniProt P21917, del265-296)	ligand displacement, radioligand	10 µM	inhibition	< 50%
C#Cc1cc(-c2cc(Nc3nc(N[C@@H](C)c4ccc(F)cn4)ncc3Cl)n[nH]2)ccc1C=O	Mitogen-activated protein kinase kinase kinase 19 (MAP3K19, Homo sapiens, UniProt Q56UN5)	enzyme activity, inhibitor	0.2 µM	inhibition	3.1%
Cc1cc(-c2ccnc3[nH]cc(F)c23)cc(F)c1[C@@]1(O)[C@H](C)CN(C2CCS(=O)(=O)CC2)C[C@@H]1C	AKT2	enzyme activity, inhibitor	0.1 µM	remaining activity	103%
CCCCC(=O)Nc1ccc(-c2ccc3ncn(CCC)c(=O)c3c2)cn1	Mast/stem cell growth factor receptor Kit (KIT, Homo sapiens, UniProt P10721, V559D)	binding, competition with immobilised ligand	0.5 µM	remaining binding	99%
C[C@H](NC(=O)C(=O)Nc1ccccc1C(C)(C)C)C(=O)N[C@@H](CC(=O)O)C(=O)COc1c(F)c(F)cc(F)c1F	Caspase-4 (Casp4, Mus musculus, UniProt P70343)	enzyme activity, inhibitor		kinact/KI	448000 M⁻¹ s⁻¹
O=C(COc1ccc(Cl)c(F)c1)NC12CC(NC(=O)c3cnc(C(F)F)cn3)(C1)C2	Translation initiation factor eIF2B subunit beta/Translation initiation factor eIF2B subunit delta (Homo sapiens, UniProt P49770+Q9UI10)	ligand displacement, TR-FRET	100 µM	inhibition	100%
[2H]c1cc(C)c(NC(=O)c2cnc(Nc3cc(N4CC[C@H](O)C4)nc(C)n3)s2)c(Cl)c1	BTK	enzyme activity, inhibitor, mobility shift	1 nM	inhibition	72%
COc1ccc2oc(-c3ccc4nc(N)oc4c3)c/c(=N\c3ccccc3NC(=O)CCN)c2c1	Casein kinase II subunit alpha (CSNK2A1, Homo sapiens, UniProt P68400)	binding	1 µM	remaining binding	106%
Cc1cc(-c2ccnc3[nH]cc(F)c23)cc(F)c1[C@@]1(O)[C@H](C)CN(C(=O)CN)C[C@@H]1C	AKT2	enzyme activity, inhibitor	0.1 µM	remaining activity	113%
C1=C/COCc2cc(ccc2OCCN2CCCC2)Nc2nccc(n2)-c2cccc(c2)COC/1	Serine/threonine-protein kinase Nek11 (NEK11, Homo sapiens, UniProt Q8NG66)	binding	0.1 µM	remaining binding	95%
